Our source for the selectivity ratio and IC50 values is ChEMBL document CHEMBL1140973, “New Pd(II) complexes of the synthesized 1-N-substituted thiosemicarbazones of 3-indole carboxaldehyde: characterization and antiamoebic assessment against E. histolytica” (Eur J Med Chem, 2008).

Where only a bound is given, the exact number is not on record here.

A short description of data set [1]: Safety index, IC50 for transformed human kidney epithelial cells to IC50 for Entamoeba histolytica HM1:IMSS.
A further data set has as its system Entamoeba histolytica. Put plainly: Antiamoebic activity against Entamoeba histolytica HM1:IMSS after 72 hrs by microplate method. Format: functional, organism-based. The essentials:
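E. histolytica HM1:IMSS trophozoites in a microplate assay. Samples in DMSO plus medium (1 mg/mL), diluted to 0.1 mg/mL, then twofold serial dilutions. Inoculum 1.7 × 10^4 amoebae/well (viability by trypan blue), N2-gassed, 37 °C for 72 h. Cells methanol-fixed, eosin-stained, dye released in 0.1 N NaOH, OD 490 nm. % inhibition vs untreated control against log dose; IC50 by linear regression.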

A further data set concerns HEK293 (human). Briefly: Cytotoxicity against human HEK293 cells after 44 hrs by MTT assay. As to conditions: HEK293, 44 h. (Formazan colour is commonly taken as a measure of viable cells.)
Data set [2] can be described thus: Safety index, IC50 for human […] to IC50 for Entamoeba histolytica HM1:IMSS. Format: toxicity, cell-based. To be noted: read-out: Ratio IC50. Summed up:
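Safety index = IC50 in human kidney epithelial cells (MTT, 44 h + 4 h) divided by IC50 against E. histolytica HM1:IMSS (microplate eosin assay, 72 h).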

For orientation: IC50 means the midpoint of a concentration-inhibition curve. Turning to `Cc1ccccc1NC(=S)N/N=C\c1c[nH]c2ccccc12`, in data set [1], the selectivity ratio is over 48.8. In addition, the IC50 in the data set with Entamoeba histolytica is 2.05 µM; with HEK293 (human) it was over 100 µM.
In the same order, the values of `Cc1cccc(NC(=S)N/N=C\c2c[nH]c3ccccc23)c1` are over 77.5, 1.29 µM and over 100 µM.
`CN(Cc1ccccc1)C(=S)N/N=C\c1c[nH]c2ccccc12`: in data set [1], the selectivity ratio was over 40.6. Moreover, the results for the concentration for half-maximal inhibition (IC50) in the data set with Entamoeba histolytica and in the data set on HEK293 (human) were 2.46 µM and over 100 µM, respectively.
Take `CC(C)CNC(=S)N/N=C\c1c[nH]c2ccccc12`: the selectivity ratio in data set [1] was over 17.4. For the same compound, the half-maximal inhibitory concentration (IC50) is 5.76 µM in the data set on Entamoeba histolytica and over 100 µM in the data set with HEK293 (human).
Take `Fc1ccc(NC(=S)N/N=C\c2c[nH]c3ccccc23)c(F)c1`: the selectivity ratio in data set [2] is over 16.5. The compound also gave an IC50 in the data set with Entamoeba histolytica of 6.05 µM.
As to `Cc1ccc(NC(=S)N/N=C\c2c[nH]c3ccccc23)cc1`, the selectivity ratio in data set [1] is over 30.8. For the same compound, the IC50 was 3.25 µM with Entamoeba histolytica and over 100 µM with HEK293 (human).
Regarding `CCCCN(C)C(=S)N/N=C\c1c[nH]c2ccccc12`, the selectivity ratio in data set [1] was over 18.2. Further, the figures for the IC50 in the data set on Entamoeba histolytica and in the data set on HEK293 (human) were 5.5 µM and over 100 µM, respectively.
On to `CCCCNC(=S)N/N=C\c1c[nH]c2ccccc12`, for which, in data set [1], the selectivity ratio was over 24.4. The results for the IC50 in the data set with Entamoeba histolytica and in the data set with HEK293 (human) were 4.09 µM and over 100 µM, respectively.
As for `CC(C)NC(=S)N/N=C\c1c[nH]c2ccccc12`, the selectivity ratio in data set [1] was over 13.1. Further, the IC50 with Entamoeba histolytica was 7.64 µM; in the data set on HEK293 (human), over 100 µM.
As to `S=C(NCc1ccccc1Cl)N/N=C\c1c[nH]c2ccccc12`, the selectivity ratio in data set [1] was over 30.5. The IC50 is 3.28 µM with Entamoeba histolytica and over 100 µM in the data set on HEK293 (human).
For `Cc1ncc([N+](=O)[O-])n1CCO` [METRONIDAZOLE], the selectivity ratio in data set [1] was over 55.2. Further, in the data set on HEK293 (human), the IC50 was over 100 µM.
As to `CCN(CC)C(=S)N/N=C\c1c[nH]c2ccccc12`, the selectivity ratio in data set [1] was over 38.8. Further, the IC50 in the data set on Entamoeba histolytica was 2.58 µM; in the data set with HEK293 (human), over 100 µM.
Take `CCCNC(=S)N/N=C\c1c[nH]c2ccccc12`: the selectivity ratio in data set [1] is over 14.6. The IC50 was 6.84 µM in the data set on Entamoeba histolytica and over 100 µM with HEK293 (human).
In the same order, the values of `NC(=S)N/N=C\c1c[nH]c2ccccc12` are over 8.68, 11.5 µM and over 100 µM.
